Experimental data: ChEMBL document CHEMBL3112482, “Nonclassical antifolates, part 5. Benzodiazepine analogs as a new class of DHFR inhibitors: synthesis, antitumor testing and molecular modeling study” (Eur J Med Chem, 2014)

Key:
[1] = system: SK-MEL-28; test: Growth inhibition of human SK-MEL-28 cells at 10 uM after 48 hrs; type: functional; conditions: SK-MEL-28, 48 h, read-out: GI
How it was run: (§1)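 NCI 60-cell-line disease-oriented human tumor panel, single-dose primary screen at 10 µM. Data given as mean-graph percent growth of treated cells, reported as percent growth inhibition (GI %).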

[2] = system: OVCAR-8; test: Growth inhibition of human OVCAR8 cells at 10 uM after 48 hrs; type: functional; conditions: OVCAR-8, 48 h, read-out: GI
How it was run: (§2)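 Single-dose primary screen in the NCI 60 human tumour cell line panel, run at the NCI facility. The panel covers nine subpanels: leukaemia, non-small cell lung, colon, CNS, melanoma, ovarian, renal, prostate and breast. Read-out was percent growth of treated cells, shown as a mean graph and reported as percent growth inhibition.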

[3] = system: SW-620; test: Growth inhibition of human SW620 cells at 10 uM after 48 hrs; type: functional; conditions: SW-620, 48 h, read-out: GI; how it was run: as §1
[4] = system: SNB-75; test: Growth inhibition of human SNB75 cells at 10 uM after 48 hrs; type: functional; conditions: SNB-75, 48 h, read-out: GI; how it was run: as §1
[5] = Cytotoxicity against human prostate cancer cells at 10 uM after 48 hrs; type: functional; conditions: Cancer cell lines
[6] = system: 786-0; test: Growth inhibition of human 786-0 cells at 10 uM after 48 hrs; type: functional; conditions: 786-0, 48 h, read-out: GI; how it was run: as §2
[7] = system: T47D; test: Growth inhibition of human T47D cells at 10 uM after 48 hrs; type: functional; conditions: read-out: GI; how it was run: as §1
[8] = target: T1, Dihydrofolate reductase (Bos taurus, UniProt P00376); test: Inhibition of bovine liver DHFR measured for every 1 min of 10 mins
T1 sequence (P00376 whole entry): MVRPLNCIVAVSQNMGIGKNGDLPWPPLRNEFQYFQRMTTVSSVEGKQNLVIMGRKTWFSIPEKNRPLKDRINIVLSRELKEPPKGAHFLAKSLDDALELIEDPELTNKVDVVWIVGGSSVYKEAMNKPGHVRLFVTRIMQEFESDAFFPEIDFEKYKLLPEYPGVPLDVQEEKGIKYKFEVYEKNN

[9] = system: TK-10; test: Growth inhibition of human TK10 cells at 10 uM after 48 hrs; type: functional; conditions: TK-10, 48 h, read-out: GI; how it was run: as §1
[10] = system: MDA-MB-231; test: Growth inhibition of human MDA-MB-231 cells at 10 uM after 48 hrs; type: functional; conditions: MDA-MB-231, 48 h, read-out: GI; how it was run: as §2
[11] = system: SF-268; test: Growth inhibition of human SF268 cells at 10 uM after 48 hrs; type: functional; conditions: SF-268, 48 h, read-out: GI; how it was run: as §1
[12] = system: HL-60(TB); test: Growth inhibition of human HL-60(TB) cells at 10 uM after 48 hrs; type: functional; conditions: HL-60, 48 h, read-out: GI
How it was run: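 NCI 60-cell-line human tumour panel covering nine subpanels (leukaemia, non-small cell lung, colon, CNS, melanoma, ovarian, renal, prostate, breast), run at the NCI facility. Primary screen tested a single dose of each compound. Read-out was percent growth of treated cells versus untreated cells, reported from the mean graph as percentage growth inhibition.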

[13] = system: PC-3; test: Growth inhibition of human PC3 cells at 10 uM after 48 hrs; type: functional; conditions: PC-3, 48 h, read-out: GI; how it was run: as §2
[14] = system: MOLT-4; test: Growth inhibition of human MOLT4 cells at 10 uM after 48 hrs; type: functional; conditions: MOLT-4, 48 h, read-out: GI; how it was run: as §2
[15] = Growth inhibition of human OVCAR5 cells at 10 uM after 48 hrs; type: functional; conditions: OVCAR-5, 48 h, read-out: GI; how it was run: as §2
[16] = Growth inhibition of human Hs 578T cells at 10 uM after 48 hrs; type: functional; conditions: read-out: GI; how it was run: as §2
[17] = system: NCI-H322M; test: Growth inhibition of human NCI-H322M cells at 10 uM after 48 hrs; type: functional; conditions: read-out: GI; how it was run: as §2
[18] = system: SK-OV-3; test: Growth inhibition of human SKOV3 cells at 10 uM after 48 hrs; type: functional; conditions: SK-OV-3, 48 h, read-out: GI; how it was run: as §1
[19] = Growth inhibition of human EKVX cells at 10 uM after 48 hrs; type: functional; conditions: read-out: GI; how it was run: as §2
[20] = system: SNB-19; test: Growth inhibition of human SNB19 cells at 10 uM after 48 hrs; type: functional; conditions: SNB-19, 48 h, read-out: GI; how it was run: as §1
[21] = Growth inhibition of human OVCAR4 cells at 10 uM after 48 hrs; type: functional; conditions: OVCAR-4, 48 h, read-out: GI; how it was run: as §2
[22] = Growth inhibition of human NCI-ADR-RES cells at 10 uM after 48 hrs; type: functional; conditions: read-out: GI; how it was run: as §2
[23] = system: NCI-H23; test: Growth inhibition of human NCI-H23 cells at 10 uM after 48 hrs; type: functional; conditions: NCI-H23, 48 h, read-out: GI; how it was run: as §2
[24] = system: MCF7; test: Growth inhibition of human MCF7 cells at 10 uM after 48 hrs; type: functional; conditions: MCF7, 48 h, read-out: GI; how it was run: as §2
[25] = system: SR; test: Growth inhibition of human SR cells at 10 uM after 48 hrs; type: functional; conditions: read-out: GI; how it was run: as §1
[26] = system: CAKI-1; test: Growth inhibition of human CAKI-1 cells at 10 uM after 48 hrs; type: functional; conditions: CAKI-1, 48 h, read-out: GI; how it was run: as §2
[27] = system: DU-145; test: Growth inhibition of human DU145 cells at 10 uM after 48 hrs; type: functional; conditions: DU-145, 48 h, read-out: GI; how it was run: as §2
[28] = Growth inhibition of human UO31 cells at 10 uM after 48 hrs; type: functional; conditions: UO-31, 48 h, read-out: GI; how it was run: as §1
[29] = system: K562; test: Growth inhibition of human K562 cells at 10 uM after 48 hrs; type: functional; conditions: K562, 48 h, read-out: GI; how it was run: as §2
[30] = system: CCRF-CEM; test: Growth inhibition of human CCRF-CEM cells at 10 uM after 48 hrs; type: functional; conditions: read-out: GI; how it was run: as §2
[31] = system: SK-MEL-2; test: Growth inhibition of human SK-MEL-2 cells at 10 uM after 48 hrs; type: functional; conditions: SK-MEL-2, 48 h, read-out: GI; how it was run: as §1
[32] = Growth inhibition of human SF539 cells at 10 uM after 48 hrs; type: functional; conditions: SF-539, 48 h, read-out: GI; how it was run: as §1

With `COc1cc(/C=C2\CCCC3=C(c4cc(OC)c(OC)c(OC)c4)Nc4ccccc4N=C32)cc(OC)c1OC` the inhibition of growth at 10 µM [1] was 70.6%, the inhibition of growth at 10 µM [2] was 81.4% and the inhibition of growth at 10 µM [3] was 94.3%. For the same compound, the inhibition of growth at 10 µM [4] was 45.5%, the GI50 [5] was 2.3 µM and the LC50 [5] was > 100 µM. It also gave a TGI [5] of 53.4 µM, an inhibition of growth at 10 µM [6] of 98.2% and an inhibition of growth at 10 µM [7] of 76.2%. For the same compound, the IC50 [8] was 0.09 µM, the inhibition of growth at 10 µM [9] was < 30% and the inhibition of growth at 10 µM [10] was 75.9%. It also gave an inhibition of growth at 10 µM [11] of 74%, an inhibition of growth at 10 µM [12] of 98.5% and an inhibition of growth at 10 µM [13] of 61.8%. It also gave an inhibition of growth at 10 µM [14] of 99.4%, an inhibition of growth at 10 µM [15] of 83.5% and an inhibition of growth at 10 µM [16] of 46.8%. The inhibition of growth at 10 µM [17] was < 30%, the inhibition of growth at 10 µM [18] was 54.6% and the inhibition of growth at 10 µM [19] was 40.2%. It also gave an inhibition of growth at 10 µM [20] of 35.6%, an inhibition of growth at 10 µM [21] of 66.5% and an inhibition of growth at 10 µM [22] of 94.1%. It also gave an inhibition of growth at 10 µM [23] of 91.5%, an inhibition of growth at 10 µM [24] of 63.1% and an inhibition of growth at 10 µM [25] of 97.3%. It also gave an inhibition of growth at 10 µM [26] of 93.5%, an inhibition of growth at 10 µM [27] of 95.1% and an inhibition of growth at 10 µM [28] of 94.4%. For the same compound, the inhibition of growth at 10 µM [29] was 94.7%, the inhibition of growth at 10 µM [30] was 95.7% and the inhibition of growth at 10 µM [31] was 82.1%. The inhibition of growth at 10 µM [32] was 64.9%.
